Screening results deposited in PubChem BioAssay by Broad Institute.
RAD52 anneal inh: blocks human RAD52 DNA annealing; P43351; recombinant RAD52 DNA annealing, FRET fluorescence; inhibition, % at 18.7 µM; actives 0.46% (n = 360,000); AID 651710;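 active means every replicate showing at least 50% inhibition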
Target sequence (P43351 whole entry, looked up): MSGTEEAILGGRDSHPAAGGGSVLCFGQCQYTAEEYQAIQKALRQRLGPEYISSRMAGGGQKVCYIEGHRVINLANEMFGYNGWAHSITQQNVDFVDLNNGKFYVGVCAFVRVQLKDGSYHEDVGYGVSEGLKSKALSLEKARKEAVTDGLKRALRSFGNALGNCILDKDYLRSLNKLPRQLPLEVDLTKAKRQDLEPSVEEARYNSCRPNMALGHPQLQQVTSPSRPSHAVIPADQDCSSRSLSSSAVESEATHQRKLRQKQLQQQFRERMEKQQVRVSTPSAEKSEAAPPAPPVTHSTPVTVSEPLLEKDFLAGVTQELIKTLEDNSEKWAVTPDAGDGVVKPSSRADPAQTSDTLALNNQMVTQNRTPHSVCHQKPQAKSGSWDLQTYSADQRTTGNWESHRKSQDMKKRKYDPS
GSIS activator: GLuc luminescence reporter in INS-1E cells, primary screen for activators of glucose-dependent secretion of insulin; activation, % at 16.6 µM; INS-1E GLuc reporter insulin secretion, 2-3 h; AID 743287; actives 0.61% (n = 370,000);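 active means lowest replicate activation of at least 40%, so every replicate reaches that level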;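 further: 0% = median of neutral control wells and 100% = median of IBMX positive control wells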
E-sel inducer: induces E-selectin expression in human endothelial cells | P16581 | HUVEC E-selectin immunofluorescence imaging; normalized: neutral wells 0, TNF-alpha wells 100 | activation, % at 7.58 µM | actives 0.37% (n = 260,000) | AID 686992;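 active means mean E-selectin-positive cell signal at least 10% of the positive control, reached in at least 60% of replicates, without over 20% cell loss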
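Assay system: HUVEC, human umbilical vein endothelial cells / Amount: 3,000 HUVEC/well / Controls: TNF-alpha positive control, DMSO neutral control / Compound dosing: single concentration / Medium: EGM-2 over gelatin coat / Evaluation: percent E-selectin-positive cells / Signal: immunofluorescence imaging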
AF4-AF9 inh: blocks AF4 peptide binding to human AF9; AlphaScreen, biotin-AF4 peptide binding to FLAG-AF9; inhibition, % at 10 µM; actives 0.47% (n = 350,000); AID 651704;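 active means every replicate reaching a set inhibition limit, whatever the replicate mean, cut at about 25% in these data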;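 further: 0% = plate neutral control median and 100% = total signal loss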
RAD54 branch: blocks human RAD54 Holliday junction branch migration; FAM/BHQ fluorescence; inhibition, % at 10.4 µM; actives 0.14% (n = 360,000);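 active means mean normalized replicate activity at least 40 and at least half of replicates scoring 40 or more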;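 further: 0% = median of neutral control wells and 100% = median of positive control wells; inhibitors cause a drop in the FAM fluorescence signal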
rRNA inh HTS: inhibitors of bacterial rRNA selective over humanized ribosomes. AID 720706. E. coli WT GFP vs humanized-ribosome RFP mutants, fluorescence, 24 h; active compounds read low; DMSO median 0, no signal -100. actives 1.6% (n = 350,000). GFP signal change (wild-type ribosome), % (test concentration not listed);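 active means significant combined selectivity score with lowered wild-type GFP, culture density cut under 30%, mutant RFP and density less affected; inactive means any of these conditions unmet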
* marks the source's active call; other numbers are inactive results; . = no result shown. Sampled rows, rich in hits. Any-hit rate of the full collection: about 2.6%.

SMILES	RAD52 anneal inh	GSIS activator	E-sel inducer	AF4-AF9 inh	RAD54 branch	rRNA inh HTS
Cc1cccc(NC(=O)c2nc[nH]c2C(=O)N(C)CCO)c1	-5	-1	.	2	.	-40*
COCCNC(=O)C[C@H]1C[C@@H]2c3cc(NC(=O)Nc4ccccc4)ccc3O[C@@H]2[C@H](CO)O1	-2	5	0	-2	2	-1
CC(C)CC#Cc1ccc2c(c1)O[C@H](CN(C)Cc1ccncc1)[C@H](C)CN([C@@H](C)CO)S2(=O)=O	12	-34	108*	3	-5	-5
CS(=O)(=O)Nc1ccc2c(c1)[C@H]1C[C@H](CC(=O)O)O[C@H](CO)[C@H]1O2	5	5	0	-4	.	4
COc1cccc(C(=O)NC(=S)Nc2ccc(N3CCCC3)cc2)c1	.	.	.	.	-8	.
C[C@H](CO)N1C[C@H](C)[C@H](CN(C)C(=O)NC2CCCCC2)Oc2c(NC(=O)C3CCCCC3)cccc2C1=O	-6	10	0	-1	0	-5
CCOC(=O)C1CCN(c2c(NCc3ccc(C(=O)NC4CCCC4)cc3)c(=O)c2=O)CC1	-3	0	0	2	19	8
O=C1c2ccccc2C(=O)c2c1ccc(C(=O)N1CCCCC1)c2NCCO	.	.	.	.	14	.
COc1ccc(CC2(CO)COc3ccccc3C2=O)cc1 (centres undefined)	-7	0	.	-3	.	-28*
CN(C)CC(=O)N[C@H]1CC[C@H](CCn2cc(CN(C)C)nn2)O[C@H]1CO	73*	0	0	13	-15	6
NC(=S)NN=C1CCCCCCCCCC1	-11	55*	0	4	-3	-7
O=C(NNc1nc2ccccc2s1)c1ccccc1F	-5	7	.	2	5	-41*
Cc1cc(=O)oc2c(C)c(OC(C)C(=O)NCC3CCC(C(=O)O)CC3)ccc12 (centres undefined)	-73	.	.	5	2	.
Oc1ccc(N2CCN(c3ccnc4cc(Cl)ccc34)CC2)cc1	-8	12	.	4	5	-38*
CC(C)c1cc(C(=O)N2CCCC(C(=O)c3ccc4ccccc4c3)C2)on1 (centres undefined)	1	-29	0	-6	1	-27
NNC(=O)c1[nH]c2ccc(Cl)cc2c1-c1ccccc1	-21	-3	.	-2	.	-31
CC(C)NC(=O)Nc1ccc2c(c1)C(=O)N([C@@H](C)CO)C[C@H](C)[C@H](CN(C)Cc1ccc(C(F)(F)F)cc1)O2	-11	17	51*	0	-19	1
CN1[C@@H]2c3cccc(=O)n3C[C@H]1[C@H](CO)[C@H]2C(=O)NCC1CCCCC1	1	1	0	-1	2	4
Cc1[nH]n(C2=NCCS2)c(=O)c1N=Nc1cccc(C(F)(F)F)c1	-24	29	.	4	.	-25*
CC(C)C#Cc1ccc2c(c1)O[C@@H](CN(C)C)[C@@H](C)CN([C@H](C)CO)S2(=O)=O	.	6	0	.	.	2
O=C(CCN1CCCCC1)NCC[C@@H]1CC[C@@H](NC(=O)C2CCCCC2)[C@@H](CO)O1	-27	-4	0	-3	.	6
Cc1cc(C(C)(C)C)oc1C(=O)N(CC(=O)NC1CCCC1)Cc1ccccc1	.	.	.	.	2	.
O=C1C(c2ccccc2)c2ccccc2N1Cc1ccccc1 (centres undefined)	-9	.	0	-2	-5	-20*
Cc1ccc(CNC(=O)COC(=O)Cn2nc(C)c([N+](=O)[O-])c2C)cc1	-5	-1	.	-3	-18	9
CCC(C)Sc1cccc(-c2nc3cnccn3c2NC2CCCCC2)c1 (centres undefined)	-5	170*	5	-5	-21	6
SMILES	RAD52 anneal inh	GSIS activator	E-sel inducer	AF4-AF9 inh	RAD54 branch	rRNA inh HTS
Cc1cc(NC(=O)COC(=O)c2oc3c(Cl)cccc3c2C)no1	.	65*	.	.	12	.
c1ccc(Cn2ncc3c(Nc4ccccc4)ncnc32)cc1	0	-1	0	1	-1	-27*
CC(=O)Nc1ccc(-c2csc(NC(=O)CCCc3cccs3)n2)cc1	2	-1	.	-1	1	-30
O=C(/C=C/c1ccc([N+](=O)[O-])cc1)Nc1cccc(S(=O)(=O)NC2=NCCCCC2)c1	-13	-18	0	-1	.	-9.4*
COc1cccc(OC)c1C(=O)NC(=S)Nc1ccc2oc(-c3ccncc3)nc2c1	-4	2	1	1	-10	-14*
O=C(N[C@@H]1CC[C@@H](CCNS(=O)(=O)c2ccc(F)cc2)O[C@@H]1CO)c1cccnc1	-18	6	1	-1	4	-1
O=C(N/N=C/c1cccnc1)c1ccc(CN2c3cccc4cccc(c34)S2(=O)=O)cc1	-28	0	6	2	2	-18*
CC1(C(=O)NNC(=O)C2CCCCC2)CC1(Cl)Cl (centres undefined)	-18	-16	0	-2	-4	-27*
CC1C/C(=C/c2ccncc2)C(=O)/C(=C/c2ccncc2)C1 (centres undefined)	-12	-64	0	-20	-2	-22*
COc1ccc(S(=O)(=O)Nc2cccc3c2O[C@H](CN(C)C(=O)Nc2cccc4ccccc24)[C@@H](C)CN([C@H](C)CO)C3=O)cc1	.	-4	28*	.	.	-2
COc1ccccc1NC(=O)N1CCCCN2[C@H](C1)[C@@H](c1ccc(C#CC3CC3)cc1)[C@@H]2CO	-18	.	.	11	.	.
CNc1nc(OCC(F)(F)F)nc(N2CCOCC2)n1	.	.	.	.	-4	.
COC(=O)C1=C(C)N(Cc2ccc(F)cc2)C(=S)NC1c1cccc(OC)c1 (centres undefined)	-8	-12	2	.	.	-22*
COCCN(Cc1ccccc1)C(=O)c1cc(-c2ccc(OC)c(OC)c2)nc2ccccc12	-14	19	0	0	-6	-31*
CCn1c(=O)c([N+](=O)[O-])c(N2CCSCC2)c2ccccc21	0	-16	0	-4	-12	-34*
CCCn1cnc2cc(NCc3ccccn3)ccc21	1	.	-1	43*	5	2
Cc1cccc(-c2noc(CCC(=O)NCc3ccco3)n2)c1	-5	.	.	5	-3	.
Cc1ccc(NC(=O)c2ccc3c(c2)OCO3)cc1S(=O)(=O)N1CCOCC1	-11	-16	.	-3	-3	-18*
Cc1ccc(S(=O)(=O)NCC(=O)N2CCC(C)CC2)cc1	-13	1	0	48*	-6	11
